NadD block: NadD (S. aureus) enzyme inhibition. purified NadD enzyme, colorimetric absorbance read-out. inhibition, % at 20 µM. 360,000 compounds, 0.78% hits. AID 602399; in the data active = inhibition above about 26%
DNMT1 block: inhibitors of human DNMT1; 360,000 compounds, 0.83% hits; inhibition (reported as % activation of signal), % at 10 µM; DNMT1 molecular beacon, Hinp1I cleavage, fluorescence; P26358; AID 588458; in the data active = inhibition above about 50%
SUMO1-SIM PPI: modulators of human SUMO1-mediated protein-protein interactions; P63165; SUMO1 binding to a labelled peptide, TR-FRET, 1 h; inhibition, % at 20 µM; 360,000 compounds, 0.33% hits; AID 602429; in the data active = inhibition above about 37%
Target sequence (P63165 whole entry, looked up): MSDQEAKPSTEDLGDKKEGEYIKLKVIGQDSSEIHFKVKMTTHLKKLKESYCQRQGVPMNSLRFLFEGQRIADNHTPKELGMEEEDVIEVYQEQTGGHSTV
LMPTP block: LMPTP (human) inhibition | recombinant LMPTP-A, OMFP fluorogenic substrate, fluorescence intensity | inhibition, % at 20 µM | 360,000 compounds, 0.22% hits;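 active = compounds that cut the enzyme signal by at least half of the control window in the single-dose screen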;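 note: plate controls were DMSO wells with enzyme plus substrate for no effect and substrate without enzyme for full effect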
Target sequence (P24666 whole entry, looked up): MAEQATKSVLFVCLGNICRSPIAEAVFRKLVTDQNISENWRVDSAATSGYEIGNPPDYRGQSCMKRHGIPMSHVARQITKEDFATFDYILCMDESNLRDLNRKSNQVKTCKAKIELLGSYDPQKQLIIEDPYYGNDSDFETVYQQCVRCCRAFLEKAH
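Test system – LMPTP-A phosphatase enzyme · Quantity – 0.625 nM LMPTP-A final · Reagent – OMFP substrate, 400 µM final · Dosing – one test concentration per compound, 20 µM, with 3% DMSO overall · Timing – 50 min enzyme reaction at room temperature, protected from light · Detection – fluorescence intensity · Controls – substrate-only low control, DMSO enzyme-plus-substrate high control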
Scp1 inh: Scp-1 (human) phosphatase inhibition. 340,000 compounds, 0.88% hits. inhibition, % at 20 µM. Recombinant Scp1, phosphopeptide, malachite green phosphate absorbance. Q9GZU7;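 active = inhibition above about 50% at 20 µM, limit read from the data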;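 note: plate controls were DMSO wells with enzyme for no effect and wells lacking enzyme for full effect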
Target sequence (Q9GZU7 76-261 limits assumed): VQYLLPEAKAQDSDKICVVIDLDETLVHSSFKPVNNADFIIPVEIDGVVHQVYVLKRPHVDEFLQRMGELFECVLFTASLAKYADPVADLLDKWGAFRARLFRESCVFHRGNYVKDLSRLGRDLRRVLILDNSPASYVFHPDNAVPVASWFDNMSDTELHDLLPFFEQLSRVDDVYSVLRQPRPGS
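Test system – truncated SCP-1 phosphatase (76-261aa) · Reagent – Phosphorylated 17-residue peptide substrate · Incubation – 45 min room-temperature reaction, 5 min colour, 30 min stabiliser · Detection – colorimetric phosphate reagent with accelerator and stabiliser, absorbance at 630 nm · Measure – % inhibition at 20 µM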
STEP block: STEP (human) phosphatase inhibition. inhibition, % at 20 µM. 360,000 compounds, 0.25% hits. recombinant STEP, OMFP fluorogenic substrate, fluorescence. P54829;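 active = inhibition at 20 µM, scaled per plate between control wells, above about 37%, limit read from the data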;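 note: 0% = DMSO with enzyme and substrate and 100% = substrate only without enzyme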
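Also added – OMFP at 25 µM · Test system – STEP tyrosine phosphatase · Technique – FITC-channel fluorescence of OMFP product · Schedule – 20 min at room temperature, dark · Evaluation – control-normalized % inhibition with plate pattern correction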
NadD conf: NadD (S. aureus) inhibition, single concentration confirmation; 2,000 compounds, 13% hits; AID 624309; shares compounds with NadD block; inhibition, % at 20 µM; purified S. aureus NadD, colorimetric enzyme assay; in the data active = inhibition mostly above about 42%, no sharp cut-off; inactive = mostly below about 42%
Numbers without * were called inactive; . = no result given. In the library only some 2.3% were active in any assay of this set; here they are far more common.

SMILES | NadD block | DNMT1 block | SUMO1-SIM PPI | LMPTP block | Scp1 inh | STEP block | NadD conf
C#CCOCCOCCOCCNc1nc(N2CCN(C(=O)[C@H]([C@@H](C)CC)n3cc([C@@H](N)Cc4ccc(O)cc4)nn3)CC2)nc(N2CCN(C(=O)[C@H](Cc3cc4ccccc4[nH]3)n3cc([C@@H](N)CC(C)C)nn3)CC2)n1 | 48* | -4 | -15 | 7 | 11 | 4 | 36
O=C(Nc1ccc(F)cc1)c1nc2c(nnn2Cc2cccc3ccccc23)c(=O)[nH]1 | 33* | 4 | 9 | 4 | 0 | 2 | 20
COc1ccccc1C(=O)NCCC(=O)N1CC=C(c2ccccc2)CC1 | 42* | -1 | -6 | -6 | 0 | -3 | 8
O=C(c1ccc(Cl)c(S(=O)(=O)N2CCOCC2)c1)N1CCN(c2ccccc2F)CC1 | 1 | 1 | 0 | 0 | -5 | 0 | .
Cc1ccc(NC(=O)CN(C)C(=O)C(C)OC(=O)c2ccccc2NCCO)cc1 (configuration not stated) | -1 | 1 | 1 | 1 | 4 | -2 | .
Cc1c([N+](=O)[O-])cc(N2C(=O)C=CC2=O)cc1[N+](=O)[O-] | 42* | 32 | -15 | 24 | 5 | 6 | 57*
CCCOc1cc(N(CC)CC)ccc1/C=C(/C#N)c1nc2ccc(C)cc2[nH]1 | 21 | -1 | -59 | 9 | -8 | -33 | .
Cc1cc(C)n(CC(=O)Nc2ccc(N3CCOCC3)c(Cl)c2)c(=O)c1C#N | -3 | 0 | -6 | -1 | -7 | 0 | .
COc1cc(OC)cc(C(=O)N2CCN(Cc3ccc4c(c3)OCO4)CC2)c1 | -2 | 1 | 8 | -1 | -6 | 1 | .
Cc1cc(C)nc(SCc2ccc(C(=O)N/N=C/C3CCCCC3)cc2)n1 | 4 | -1 | -23 | -1 | -3 | -2 | .
N#Cc1cc(C(=O)Cc2ccccc2)c[nH]1 | -5 | -2 | 4 | 0 | -3 | 5 | .
Cc1cc(-c2csc(N)n2)c(C)n1C | 75* | -21 | 10 | 47 | 7 | -1 | -8
O=c1[nH]c2cc([N+](=O)[O-])ccc2c2cc(Br)ccc12 | 38* | 47 | -15 | 7 | . | 8 | 11
Cc1cccc(OCC(=O)Nc2ccc(CN3CCOCC3)cc2)c1C | -1 | 0 | 1 | 0 | -7 | 0 | .
CCC(=O)N1C(=O)CCN(C(C)=O)c2ccccc21 | 36* | 0 | 0 | -3 | 0 | 4 | 9
COc1ccc(C)cc1NC(=O)c1cccc(C(=O)Nc2cc(C)ccc2OC)c1 | -8 | -2 | 9 | 2 | -11 | -2 | .
Cc1ccccc1NC(=O)c1sc2nc3c(c(-c4ccco4)c2c1N)CCCC3 | 33* | -9 | -93 | 3 | -5 | 0 | 4
CC(Sc1nc2ncc(Cl)cc2[nH]1)C(=O)Nc1ccccc1[N+](=O)[O-] (configuration not stated) | 4 | 0 | -6 | -1 | . | -1 | .
Cc1ccc(-c2cc(C(F)F)n3ncc(C(=O)Nc4c(C)nn(Cc5c(Cl)cccc5Cl)c4C)c3n2)cc1 | 32* | 25 | 1 | 2 | -5 | 0 | 0
CN(C)c1ccc(C(CN)c2c[nH]c3ccccc23)cc1 (configuration not stated) | 31* | 11 | -1 | 1 | 2 | -4 | 11
Nc1c(C(=O)c2ccccc2)sc2snc(SCC(=O)c3ccccc3)c12 | 37* | -25 | -8 | 2 | -14 | 5 | 3
CC(C)C[C@H]1CNC(=S)N1CC1CCCN1C[C@H](Cc1ccccc1)N1C[C@H](Cc2ccc(O)cc2)N(CC2CCCCCC2)C1=S (some centres not stated) | 32* | -2 | -4 | 2 | 24 | 6 | 2
O=C(NC1CCCCC1)c1cc(S(=O)(=O)N2CCN(c3ccccc3)CC2)ccc1Cl | -1 | 7 | 0 | -1 | -7 | -1 | .
CC(C)(C)C(=O)CSc1ncnc2sc3c(c12)CCC3 | 2 | 1 | -3 | 0 | -8 | 3 | .
CCOC(=O)N1CCC(NC(=O)Cc2ccccc2)CC1 | -4 | 1 | 0 | -3 | -6 | 1 | .
SMILES | NadD block | DNMT1 block | SUMO1-SIM PPI | LMPTP block | Scp1 inh | STEP block | NadD conf
Cn1c(N)c(C(=O)COC(=O)c2cc(C3CC3)nc3ccccc23)c(=O)n(Cc2ccccc2)c1=O | 43* | -19 | -2 | 3 | 0 | -2 | 7
O=C(O)C1C2C=CC(C2)C1C(=O)N1CCc2ccccc21 (configuration not stated) | 1 | 6 | -3 | 0 | -5 | 3 | .
CCOc1ccc(NS(=O)(=O)c2cccs2)cc1S(=O)(=O)N1CCCC1 | -11 | 5 | -3 | 0 | . | -2 | .
O=CNn1cnc2c(oc3nc(-c4ccccc4)cc(-c4ccco4)c32)c1=O | 36* | 0 | 21 | 1 | -10 | 2 | 5
FC(F)(F)c1nnc(-c2ccccc2)nc1Sc1ccc(Cl)cc1 | 33* | 2 | -6 | 1 | -20 | 2 | -3
CCCC(=O)N=C1SC2CS(=O)(=O)CC2N1c1ccc(-c2nc3ccc(C)cc3s2)cc1 (configuration not stated) | 12 | 35 | -1 | 2 | -4 | 1 | .
COc1ccc([C@H]2C(C#N)=C([S-])N[C@](C)(O)[C@@H]2[n+]2ccccc2)cc1 | 45* | 47 | -34 | 49* | -8 | -1 | 39
COCCn1c(C)cc(/C=C(\C#N)C(=O)OC(C)C(=O)Nc2ccc(NC(C)=O)cc2)c1C (configuration not stated) | 10 | 9 | 5 | 0 | -9 | -3 | .
Cc1[nH]n(-c2ccccc2)c(=O)c1-c1ccc(Cl)cc1 | 0 | -5 | 2 | 0 | -9 | -3 | .
CN(C(=O)CS(=O)(=O)c1cccc(Cl)c1)c1ccccc1 | 0 | -1 | 3 | -1 | -5 | 3 | .
COc1ccccc1NS(=O)(=O)c1cc(NC(=O)C2CCC2)ccc1N1CCCCC1 | 20 | -7 | -2 | 3 | -7 | 8 | .
COc1cc2c(cc1NC(=O)C(C)N1CCN(S(=O)(=O)c3ccccc3[N+](=O)[O-])CC1)oc1ccccc12 (configuration not stated) | 38* | 2 | 5 | 0 | 9 | 2 | -1
COc1cc(C2C(C#N)=C(N)N(Nc3ccccc3)C3=C2C(=O)CC(C)(C)C3)ccc1OCc1cccc(F)c1 (configuration not stated) | 31* | -13 | -7 | 0 | -10 | 2 | 13
O=C(Nc1ccc(-c2n[nH]c(=S)o2)cc1)c1ccccc1Br | -6 | -3 | 6 | -1 | 4 | 0 | .
Oc1ccc(C[C@H]2CNC(=S)N2C[C@H]2CCCN2C[C@H](Cc2ccccc2)N2C[C@H](Cc3ccccc3)N(CC3CCCCC3)C2=S)cc1 | 39* | . | 22 | 6 | . | . | 0
